Reference: the RNAGym collection of RNA variant scans (doi:10.1126/science.aae0568)
Fewer inactive variants are shown than the library holds.

B1: tRNA (parent)
chain: GUUCCGUUGGCGUAAUGGUAACGCGUCUCCCUCCUAAGGAGAAGACUGCGGGUUCGAGUCCCGUACGGAACG

Variants of: B1
Experiment: yeast fitness relative to wild type (ratio to wild type); higher = fitter; tRNA-Arg(CCU), competitive growth, 37 C, YPD
Summary of the method: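 A pool of Saccharomyces cerevisiae strains, each with a tRNA-Arg(CCU) gene variant at the native genomic locus, was competed in YPD at 37°C for 24 hours across six parallel replicates. The variants had been chemically synthesised at a 3% per-site mutation rate over 69 sites, and gene amplicons before and after competition were read by 100-nucleotide paired-end sequencing. Darwinian fitness relative to wild type rested on changes in genotype frequencies. Genotypes required ≥ 100 starting reads, and estimates < 0.5 were set to 0.5.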

C5G U8C A15G C29A G39A and C5G G17A C33U A37C A65C cannot be ordered by yeast fitness: at most 0.5 for the first, at most 0.5 for the second.

Compared with C5G U19C A57U, C5G G38A is higher in yeast fitness: 0.533 for the first, 0.729 for the second.

Going from C5G U16A C29U A40U to C5G G39A C49U, the yeast fitness rises from 0.523 to 0.524.

Compared with C5G G50A, C5G G50C is lower in yeast fitness: 0.835 for the first, 0.701 for the second.

Compared with C5G U26G G38C G51C, C5G G12C C49U is higher in yeast fitness: at most 0.5 for the first, 0.584 for the second.

Compared with C5G G68U, C5G G17C G63A A65G is lower in yeast fitness: 0.678 for the first, at most 0.5 for the second.

Compared with C5G U7G U32C, C5G U16A C33A A43C is lower in yeast fitness: 0.604 for the first, at most 0.5 for the second.

C5G G23C C33U G39A A43C and C5G U13C U35C cannot be ordered by yeast fitness: at most 0.5 for the first, at most 0.5 for the second.

First: C5G G23C
Second: C5G G44C C55A
The yeast fitness of the first is higher: 0.695 for the first, at most 0.5 for the second.

First: C5G U26C C30U C49U
Second: C5G U26C A70G
The yeast fitness of the first is lower: at most 0.5 for the first, 0.632 for the second.

C5G U35A C49A G51C and C5G U7C C34A cannot be ordered by yeast fitness: at most 0.5 for the first, at most 0.5 for the second.

C5G U26C A43G U47C U64A and C5G U28C C31G C62U cannot be ordered by yeast fitness: at most 0.5 for the first, at most 0.5 for the second.

C5G U8C A15G G18C C62U and C5G U16A C27G A42C A65C cannot be ordered by yeast fitness: at most 0.5 for the first, at most 0.5 for the second.

C5G G51C A65C and C5G G25A G48A C61G cannot be ordered by yeast fitness: at most 0.5 for the first, at most 0.5 for the second.

Going from C5G U16A C29U A40U A65C to C5G U26A A69C, the yeast fitness rises from at most 0.5 to 0.634.

C5G G18C U26C U28A and C5G U7A A20G U47G G50C G51C cannot be ordered by yeast fitness: at most 0.5 for the first, at most 0.5 for the second.

C5G U7C G56A A57U C62G and C5G G41C C61U cannot be ordered by yeast fitness: at most 0.5 for the first, at most 0.5 for the second.

C5G U16C C24U and C5G U16C G39C A57U cannot be ordered by yeast fitness: at most 0.5 for the first, at most 0.5 for the second.

C5G U32A G48C C62U and C5G U7A A20C C46U cannot be ordered by yeast fitness: at most 0.5 for the first, at most 0.5 for the second.

C5G G17C G50A A65U and C5G U13C A21C A70C cannot be ordered by yeast fitness: at most 0.5 for the first, at most 0.5 for the second.

C5G G17C G25A A70G and C5G G17C C55U cannot be ordered by yeast fitness: at most 0.5 for the first, at most 0.5 for the second.

C5G U16A A69U and C5G U19C U35A A43C cannot be ordered by yeast fitness: at most 0.5 for the first, at most 0.5 for the second.

C5G U7G A20G and C5G G12C G18A C24U C29U A36G A69C cannot be ordered by yeast fitness: at most 0.5 for the first, at most 0.5 for the second.

First: C5G G51C A57U C60U
Second: C5G U16A C33A A43C G50A A57U C60G
The yeast fitness of the first is lower: at most 0.5 for the first, 0.523 for the second.

C5G G17A C62A and C5G U13G A14U G48C cannot be ordered by yeast fitness: at most 0.5 for the first, at most 0.5 for the second.

C5G G23A C60U C62G and C5G G18A C55A cannot be ordered by yeast fitness: at most 0.5 for the first, at most 0.5 for the second.

C5G U26C A42G A57G A70G and C5G G25A A42C G68A cannot be ordered by yeast fitness: at most 0.5 for the first, at most 0.5 for the second.

Going from C5G G17C G25A A40C U59A to C5G U35C C49U C61G, the yeast fitness falls from 0.54 to at most 0.5.

First: C5G U35A
Second: C5G U26G C34G A40C C46U C49G
The yeast fitness of the first is higher: 0.615 for the first, 0.558 for the second.

C5G G17A A20C C49G A69C and C5G G52C C66U cannot be ordered by yeast fitness: at most 0.5 for the first, at most 0.5 for the second.

First: C5G U13A C30U
Second: C5G U13G A20U A37G
The yeast fitness of the first is higher: 0.56 for the first, 0.514 for the second.

C5G G18A C22U and C5G G51A G68A cannot be ordered by yeast fitness: at most 0.5 for the first, at most 0.5 for the second.

Compared with C5G G25A A69U, C5G G48A C62G A69U is higher in yeast fitness: 0.75 for the first, 0.768 for the second.

C5G U8C G18C C61U A65C and C5G U26C A43G U47C cannot be ordered by yeast fitness: at most 0.5 for the first, at most 0.5 for the second.

Compared with C5G U19A A45C, C5G G68C A69G is lower in yeast fitness: 0.779 for the first, 0.54 for the second.

Going from C5G U8G A43C G48A to C5G G44A A69U, the yeast fitness rises from 0.547 to 0.646.

Going from C5G G17A C46G to C5G U7G C33A A70U, the yeast fitness rises from 0.538 to 0.57.

Going from C5G U8G C11G to C5G U26C C55G U59A U64G, the yeast fitness falls from 0.509 to at most 0.5.

C5G U8C A20G A43U G51A A65C and C5G U7A A42C cannot be ordered by yeast fitness: at most 0.5 for the first, at most 0.5 for the second.

C5G U8C C27G C33G U35A and C5G U13C C24U cannot be ordered by yeast fitness: at most 0.5 for the first, at most 0.5 for the second.

Going from C5G U7C C11G A40G A57U A70U to C5G G39A, the yeast fitness rises from at most 0.5 to 0.725.

Going from C5G G39A A70G to C5G G39A G52A A70G, the yeast fitness falls from 0.617 to at most 0.5.

Going from C5G G25C C46G U64G to C5G U13C G58C, the yeast fitness rises from at most 0.5 to 0.74.

Compared with C5G G48A C49U, C5G G63A A69C is lower in yeast fitness: 0.933 for the first, 0.614 for the second.

Going from C5G G63C to C5G G63A, the yeast fitness rises from 0.626 to 0.843.

Compared with C5G G17A A20C C49G, C5G G17A A20C G38A G58C C66U is lower in yeast fitness: 0.551 for the first, at most 0.5 for the second.

First: C5G G12C C49U A65C
Second: C5G U19G C22U U32C A65C C66U
The yeast fitness of the first is higher: 0.726 for the first, at most 0.5 for the second.

First: C5G G44A C55G
Second: C5G U8C C11A U26C U35C G50C G52A
The yeast fitness of the first is lower: 0.527 for the first, 0.634 for the second.

First: C5G U13A C22G C29G A40U
Second: C5G U13A C22G U59A
The yeast fitness of the first is higher: 0.556 for the first, at most 0.5 for the second.

First: C5G G48C C49U U54G C55U C66A
Second: C5G U7C C11G A40G A57U
The yeast fitness of the first is higher: 0.604 for the first, 0.542 for the second.

Going from C5G U16A A43G G63U to C5G U35C C66U, the yeast fitness rises from 0.524 to 0.546.

First: C5G U16A
Second: C5G U13C A21C G68U
The yeast fitness of the first is higher: 0.959 for the first, at most 0.5 for the second.

Going from C5G U16A G39A to C5G G50A A65G, the yeast fitness rises from at most 0.5 to 0.587.

Compared with C5G U19C U32C, C5G U13G A20U is lower in yeast fitness: 0.766 for the first, at most 0.5 for the second.

C5G U7C G52A and C5G G23A A43U A65G G68A cannot be ordered by yeast fitness: at most 0.5 for the first, at most 0.5 for the second.

Compared with C5G U19C C24U, C5G U7G C33A is lower in yeast fitness: 0.684 for the first, 0.519 for the second.

Compared with C5G U19G C22U A43C G51A, C5G U13A A65G is higher in yeast fitness: at most 0.5 for the first, 0.603 for the second.

Going from C5G G25A A70C to C5G U35A A40G, the yeast fitness falls from 0.758 to at most 0.5.

First: C5G U28A G67C
Second: C5G U7G A14C U19A G58C
The yeast fitness of the first is higher: 0.634 for the first, 0.584 for the second.

C5G G23A U32C C61A and C5G U7G A57G cannot be ordered by yeast fitness: at most 0.5 for the first, at most 0.5 for the second.

First: C5G G41C A45U
Second: C5G U7G C33G A70U
The yeast fitness of the first is higher: 0.583 for the first, at most 0.5 for the second.

C5G U16C A20G and C5G G23C A36C cannot be ordered by yeast fitness: at most 0.5 for the first, at most 0.5 for the second.

First: C5G U26C G51C A57U
Second: C5G U7C U54A C61U
The yeast fitness of the first is lower: at most 0.5 for the first, 0.557 for the second.

First: C5G G25C G44A
Second: C5G G58A
The yeast fitness of the first is lower: at most 0.5 for the first, 0.957 for the second.

First: C5G G25C C49U
Second: C5G U26A C46U
The yeast fitness of the first is lower: 0.689 for the first, 0.96 for the second.

Going from C5G U16A C29U A40U G52A A65C to C5G G56A, the yeast fitness rises from at most 0.5 to 0.975.

C5G U7G C33A A65C and C5G U26C A42G A57G C61U cannot be ordered by yeast fitness: at most 0.5 for the first, at most 0.5 for the second.

Compared with C5G G25A C61G, C5G U7A C11U C31A A45C is lower in yeast fitness: 0.564 for the first, at most 0.5 for the second.

Compared with C5G U13G C22G C29G A40U U54C C61G, C5G U13G is higher in yeast fitness: 0.567 for the first, 0.703 for the second.

Compared with C5G G38A A69U, C5G G51A is higher in yeast fitness: 0.559 for the first, 0.78 for the second.

First: C5G G51C
Second: C5G G48C A69U
The yeast fitness of the first is higher: 0.761 for the first, 0.587 for the second.

C5G G44C C49U U59G and C5G G39A C49G C55U A57U cannot be ordered by yeast fitness: at most 0.5 for the first, at most 0.5 for the second.

C5G G17C A45G C46U and C5G U7C A20U A43G cannot be ordered by yeast fitness: at most 0.5 for the first, at most 0.5 for the second.

Compared with C5G U13C C62U, C5G U28G C31U G51A U54A U59A is lower in yeast fitness: 0.602 for the first, 0.522 for the second.

C5G U13A C22G C29G A40U U54C and C5G G51C C61G C66U cannot be ordered by yeast fitness: at most 0.5 for the first, at most 0.5 for the second.

Going from C5G G23C C31G C60A A70U to C5G U8A G41C U47A, the yeast fitness rises from at most 0.5 to 0.605.

Compared with C5G U28A, C5G U28C is higher in yeast fitness: 0.669 for the first, 0.737 for the second.

C5G U7A A20C G68C and C5G U35C C49G cannot be ordered by yeast fitness: at most 0.5 for the first, at most 0.5 for the second.

First: C5G U32A
Second: C5G U32G
The yeast fitness of the first is lower: 0.678 for the first, 0.776 for the second.

Going from C5G U13C C22G C33A to C5G U8A A20C A43C C46A, the yeast fitness falls from 0.635 to at most 0.5.

Compared with C5G U19G, C5G U26A A36C C61G A69G is lower in yeast fitness: 0.916 for the first, at most 0.5 for the second.

First: C5G G17C A43U A69C
Second: C5G U16A C31G C66G
The yeast fitness of the first is higher: 0.596 for the first, at most 0.5 for the second.

First: C5G G17A A20C
Second: C5G G25A G48A
The yeast fitness of the first is lower: at most 0.5 for the first, 0.724 for the second.

C5G U7A A14U gave a yeast fitness of 0.624.
